According to ChEMBL document CHEMBL2057126, “Discovery of new inhibitors of Cdc25B dual specificity phosphatases by structure-based virtual screening” (J Med Chem, 2012):
Each block holds one molecule with its values, some of them ahead of it. Active and inactive are the calls of the source. The calls are words filed in the database; no cut-off is given here.

What was measured:
[1] = target: T1, M-phase inducer phosphatase 1 (Homo sapiens) (UniProt P30304); assay: (§1) Inhibition of recombinant phosphatase activity of Cdc25A catalytic domain expressed in Escherichia coli BL21(DE3) using OMFP as substrate at 100 uM after 15 mins by fluorimetric assay
T1 sequence (whole entry): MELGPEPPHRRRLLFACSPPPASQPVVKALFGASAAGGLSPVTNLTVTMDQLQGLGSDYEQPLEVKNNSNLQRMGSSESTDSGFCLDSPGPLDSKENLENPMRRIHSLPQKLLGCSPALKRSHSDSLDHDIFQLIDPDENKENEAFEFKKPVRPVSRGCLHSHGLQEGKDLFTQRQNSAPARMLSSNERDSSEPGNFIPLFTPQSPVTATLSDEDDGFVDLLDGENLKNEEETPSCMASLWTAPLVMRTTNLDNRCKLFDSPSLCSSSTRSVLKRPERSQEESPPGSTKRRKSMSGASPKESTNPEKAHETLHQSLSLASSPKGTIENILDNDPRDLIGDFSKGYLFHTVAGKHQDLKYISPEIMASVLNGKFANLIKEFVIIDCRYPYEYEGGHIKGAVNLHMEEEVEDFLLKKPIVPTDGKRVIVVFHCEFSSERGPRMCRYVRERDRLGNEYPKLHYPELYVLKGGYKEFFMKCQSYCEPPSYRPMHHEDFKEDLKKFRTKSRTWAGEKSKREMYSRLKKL

[2] = target: T2, M-phase inducer phosphatase 2 (Homo sapiens) (UniProt P30305); assay: (§2) Inhibition of recombinant phosphatase activity of Cdc25B catalytic domain expressed in Escherichia coli BL21(DE3) using OMFP as substrate at 100 uM after 15 mins by fluorimetric assay
T2 sequence (whole entry): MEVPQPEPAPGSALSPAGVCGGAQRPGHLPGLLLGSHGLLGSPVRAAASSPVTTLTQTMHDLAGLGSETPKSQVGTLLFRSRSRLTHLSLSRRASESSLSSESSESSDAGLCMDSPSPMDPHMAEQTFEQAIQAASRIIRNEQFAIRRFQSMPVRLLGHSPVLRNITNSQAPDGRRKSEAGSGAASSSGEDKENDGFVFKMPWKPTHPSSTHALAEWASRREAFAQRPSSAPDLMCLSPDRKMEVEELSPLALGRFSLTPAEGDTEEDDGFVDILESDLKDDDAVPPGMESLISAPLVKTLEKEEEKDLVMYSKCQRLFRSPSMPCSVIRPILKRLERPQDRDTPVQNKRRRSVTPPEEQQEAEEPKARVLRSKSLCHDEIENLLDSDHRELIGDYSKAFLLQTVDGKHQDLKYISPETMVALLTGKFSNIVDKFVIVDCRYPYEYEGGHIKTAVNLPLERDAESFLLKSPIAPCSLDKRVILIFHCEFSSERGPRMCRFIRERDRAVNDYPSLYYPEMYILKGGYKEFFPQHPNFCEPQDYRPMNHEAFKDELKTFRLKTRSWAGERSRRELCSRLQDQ

[3] = target: T3, M-phase inducer phosphatase 3 (Homo sapiens) (UniProt P30307); assay: (§3) Inhibition of recombinant phosphatase activity of Cdc25C catalytic domain expressed in Escherichia coli BL21(DE3) using OMFP as substrate at 100 uM after 15 mins by fluorimetric assay
T3 sequence (whole entry): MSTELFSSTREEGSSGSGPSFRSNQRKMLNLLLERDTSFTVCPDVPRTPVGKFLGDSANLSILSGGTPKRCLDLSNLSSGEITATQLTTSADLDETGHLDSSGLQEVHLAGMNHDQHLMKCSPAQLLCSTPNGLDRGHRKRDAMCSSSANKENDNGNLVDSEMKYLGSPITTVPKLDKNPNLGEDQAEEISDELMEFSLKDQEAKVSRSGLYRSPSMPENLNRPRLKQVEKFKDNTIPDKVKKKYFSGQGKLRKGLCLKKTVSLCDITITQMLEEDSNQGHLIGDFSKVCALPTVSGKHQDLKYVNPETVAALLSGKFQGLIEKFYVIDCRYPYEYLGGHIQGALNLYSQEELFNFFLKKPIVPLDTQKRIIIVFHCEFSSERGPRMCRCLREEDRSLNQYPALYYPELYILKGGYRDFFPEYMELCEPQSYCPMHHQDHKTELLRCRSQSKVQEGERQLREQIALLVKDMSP

[4] = target: T2, M-phase inducer phosphatase 2 (Homo sapiens); assay: (§4) Inhibition of recombinant phosphatase activity of Cdc25B catalytic domain expressed in Escherichia coli BL21(DE3) using OMFP as substrate by spectrofluorimetric analysis
[5] = target: T4, M-phase inducer phosphatase 2 (Homo sapiens, UniProt P30305); assay: as §4
T4 sequence (P30305 whole entry): T2 sequence (whole entry)

[6] = target: T5, M-phase inducer phosphatase 1 (Homo sapiens, UniProt P30304); assay: Inhibition of recombinant phosphatase activity of Cdc25A catalytic domain expressed in Escherichia coli BL21(DE3) using OMFP as substrate by spectrofluorimetric analysis
T5 sequence (P30304 whole entry): T1 sequence (whole entry)
Summary of the method: (§5)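 Purified recombinant Cdc25A catalytic domain; phosphatase activity measured as OMFP hydrolysis versus inhibitor concentration to derive IC50, with Ki calculated from kinetic measurements. Results are averages ± SD of three determinations.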

[7] = target: T5, M-phase inducer phosphatase 1; assay: Inhibition of recombinant phosphatase activity of Cdc25A catalytic domain expressed in Escherichia coli BL21(DE3) using OMFP as substrate by Lineweaver-Burk plot analysis; summary of the method: as §5
[8] = target: T4, M-phase inducer phosphatase 2; assay: Competitive inhibition of recombinant phosphatase activity of Cdc25B catalytic domain expressed in Escherichia coli BL21(DE3) using OMFP as substrate by Lineweaver-Burk plot analysis
[9] = test system: MCF7; assay: Growth inhibition against human MCF7 cells expressing Cdc25A-C assessed as cell viability at 400 uM after 72 hrs by MTS assay; assay type: functional, cell-based
Summary of the method: (§6)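 MCF-7 breast, PC-3 prostate and K562 leukaemia cells treated 72 h with inhibitor or DMSO vehicle control, then cell viability measured. Values are mean ± SD of three experiments; significance by Student's t test, p ≤ 0.05.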

[10] = test system: PC-3; assay: Growth inhibition against human PC3 cells expressing Cdc25A-C assessed as cell viability at 400 uM after 72 hrs by MTS assay; assay type: functional, cell-based; summary of the method: as §6
[11] = test system: K562; assay: Growth inhibition against human K562 cells expressing Cdc25A-C assessed as cell viability at 400 uM after 72 hrs by MTS assay; assay type: functional, cell-based; summary of the method: as §6
[12] = test system: MCF7; assay: Cell cycle arrest in human MCF7 cells assessed as accumulation at G2/M phase at 400 uM after 24 hrs by propidium iodide staining-based flow cytometry (reference value: 9.4 +/- 0.04%); assay type: functional
[13] = test system: MCF7; assay: Cell cycle arrest in human MCF7 cells assessed as accumulation at S phase at 400 uM after 24 hrs by propidium iodide staining-based flow cytometry (reference value: 9.35%); assay type: functional
[14] = test system: MCF7; assay: Cell cycle arrest in human MCF7 cells assessed as accumulation at G1 phase at 400 uM after 24 hrs by propidium iodide staining-based flow cytometry (reference value: 81.3 +/- 0.01%); assay type: functional
[15] = target: T2, M-phase inducer phosphatase 2 (Homo sapiens); assay: Inhibition of Cdc25B in human K562 cells assessed as increase in Cdk1 phosphorylation at 400 uM after 24 hrs by Western blot analysis; assay type: cell-based
Summary of the method: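 K562 cells treated 24 h with inhibitor or DMSO vehicle, lysed, and Western blotted with anti-phospho-Cdk1 (Y15) antibody; total Cdk1 detected as loading control.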

[16] = test system: MCF7; assay: Cell cycle arrest in human MCF7 cells assessed as accumulation at G1 phase at 400 uM after 48 hrs by propidium iodide staining-based flow cytometry (reference value: 64.5 +/- 0.02%); assay type: functional
[17] = test system: MCF7; assay: Cell cycle arrest in human MCF7 cells assessed as accumulation at S phase at 400 uM after 48 hrs by propidium iodide staining-based flow cytometry (reference value: 14.5 +/- 0.01%); assay type: functional
[18] = test system: MCF7; assay: Cell cycle arrest in human MCF7 cells assessed as accumulation at G2/M phase at 400 uM after 48 hrs by propidium iodide staining-based flow cytometry (reference value: 21 +/- 0.04%); assay type: functional
[19] = target: M-phase inducer phosphatase 1 (Homo sapiens) (UniProt P30304); assay: as §1; remark: listed apart in the source
[20] = target: M-phase inducer phosphatase 2 (Homo sapiens) (UniProt P30305); assay: as §2; remark: listed apart in the source
[21] = target: M-phase inducer phosphatase 3 (Homo sapiens) (UniProt P30307); assay: as §3; remark: listed apart in the source

inhibition [1]: 41%
inhibition [2]: 53%
inhibition [3]: 35%
inhibition [4]: Dose-dependent effect
IC50 [5]: 173 µM
IC50 [6]: 110 µM
Ki [7]: 139 µM
Ki [8]: 159 µM
inhibition [15]: Active
Molecule: O=S(=O)(O)c1ccc(-c2nnc(-c3ccccn3)nc2-c2ccc(S(=O)(=O)O)o2)o1
growth inhibition (GI) [9]: Active
growth inhibition (GI) [10]: Active
growth inhibition (GI) [11]: Active
Activity [12]: 10%
Activity [13]: 11.3%
Activity [14]: 78.7%
Activity [16]: 95.4%
Activity [17]: 1.8%
Activity [18]: 2.9%

inhibition [19]: 77%
inhibition [20]: 91%
inhibition [21]: 90%
Molecule: VANADATE
